Where two headings read alike, the source gives them in different places.
Key:
cardiac trabeculae = assay: Calcium sensitivity of force generation in isolated cardiac trabeculae; assay type: cell-based, rat; details: 20 μM compound
In short: (§1)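 Four male Sprague Dawley rats (7–9 months); cardiac trabeculae (n=10) and soleus fibers (n=10), soleus fibers typed slow by SDS-PAGE. Force measured in activating solutions of graded pCa, first without then with 20 μM test compound. pCa50 taken from force–pCa curve fits, and the with/without difference was analysed per preparation by paired Student's t-test. Maximal force was the mean of pCa 4.0 activations (every third; n=6), without then with compound.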

[1] = tested on: slow skeletal muscle (soleus) fibers; assay: Calcium sensitivity of force generation in slow skeletal muscle; assay type: cell-based, rat; details: 20 μM compound
In short: as §1

[2] = molecular target: hydrophobic patch of cNTnC in the presence of cTnIsp; details: cited from earlier work

O=C(CSc1nc(-c2ccccc2)c(-c2ccccc2)[nH]1)Nc1nccs1 [Compound 7930079, 2-[(4,5-diphenyl-1H-imidazol-2-yl)thio]-N-1,3-thiazol-2-ylacetamide]
decrease in average maximal force (cardiac trabeculae; pCa 4.0, cardiac trabeculae, P=0.001): 8%
shift of force/pCa curve to higher sensitivity (ΔpCa50) (cardiac trabeculae; rat cardiac trabeculae, n=10, P<.01): 0.05 ± 0.04 pCa unit
effect on average maximal force generation ([1]; pCa 4.0, slow fibers, P=0.39): no effect
shift of force/pCa curve to higher sensitivity (ΔpCa50) ([1]; rat slow fibers, n=10, P<.01): 0.20 ± 0.03 pCa unit
Kd ([2]; read-out: apparent experimental binding affinity): 1.45 ± 0.09 µM

CN1CCN(CCCN2c3ccccc3Sc3ccc(C(F)(F)F)cc32)CC1 [TFP, trifluoperazine]
Kd [2]: 110 ± 20 µM

CC(C)COCC(CN(Cc1ccccc1)c1ccccc1)N1CCCC1 (centres unmarked) [bepridil]
Kd [2]: 380 ± 60 µM

C[C@@H]1CC(=O)NN=C1c1ccc(NN=C(C#N)C#N)cc1 [levosimendan]
Kd [2]: ~700 µM
